Data taken from ChEMBL document CHEMBL1150203, “Antimicrobial diterpenes of Croton sonderianus, 1. Hardwickic and 3,4-secotrachylobanoic acids” (1991).
Values after ≈ are worked out from the molar mass of the structure shown. Active and inactive are the calls of the source. No cut-off for these calls is given here.

Legend:
Bacillus subtilis [1] = test: Antibacterial activity against Bacillus subtilis ATCC 6633 at 1 mg/ml after 48 hrs by agar-well diffusion assay; type: functional; conditions: ATCC 6633, 48 h, read-out: IZ
How it was run: (§1)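 Agar-well diffusion on eugon agar, bacteria streaked by quadrant method from broth culture diluted 1:10 in sterile water; 11 mm wells given 100 μl of compound at 1 mg/ml; 37° incubation. Zone width (mm) read at 24 and 48 h, coded –, + (1–2), ++ (3–6), +++ (7–12), ++++ (>13); streptomycin sulfate positive control.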

Saccharomyces cerevisiae [2] = test: Antifungal activity against Saccharomyces cerevisiae ATCC 9763 after 48 hrs by twofold serial dilution method; type: functional; conditions: ATCC 9763, 48 h
Staphylococcus aureus [3] = test: Antibacterial activity against Staphylococcus aureus ATCC 6538 at 1 mg/ml after 24 hrs by agar-well diffusion assay; type: functional; conditions: ATCC 6538, 24 h, read-out: IZ; how it was run: as §1
Candida albicans [4] = test: Antifungal activity against Candida albicans ATCC 10231 at 1 mg/ml after 72 hrs by agar-well diffusion assay; type: functional; conditions: ATCC 10231, 72 h, read-out: IZ
How it was run: (§2)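 Fungi and yeasts streaked on mycophil agar from broth culture diluted 1:10 in sterile water; 100 μl of compound at 1 mg/ml placed in 11 mm cork-borer wells; plates held at 30°. Inhibition zone width (mm) recorded at 48 and 72 h and coded – to ++++ (1–2, 3–6, 7–12, >13 mm); amphotericin B positive control.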

Helminthosporium [5] = test: Antifungal activity against Helminthosporium ATCC 4671 at 1 mg/ml after 72 hrs by agar-well diffusion assay; type: functional; conditions: for zone of inhibition at 1000 µg/mL: ATCC 4671, 72 h, read-out: IZ; how it was run: as §2
Escherichia coli [6] = test: Antibacterial activity against Escherichia coli ATCC 10536 at 1 mg/ml after 24 hrs by agar-well diffusion assay; type: functional; how it was run: as §1
Helminthosporium [7] = test: Antifungal activity against Helminthosporium ATCC 4671 at 1 mg/ml after 48 hrs by agar-well diffusion assay; type: functional; conditions: ATCC 4671, 48 h, read-out: IZ; how it was run: as §2
Pseudomonas aeruginosa [8] = test: Antibacterial activity against Pseudomonas aeruginosa ATCC 15442 at 1 mg/ml after 48 hrs by agar-well diffusion assay; type: functional; how it was run: as §1
[9] = system: Trichophyton mentagrophytes; test: Antifungal activity against Trichophyton mentagrophytes ATCC 9972 at 1 mg/ml after 72 hrs by agar-well diffusion assay; type: functional; conditions: ATCC 9972, 72 h, read-out: IZ; how it was run: as §2
Saccharomyces cerevisiae [10] = test: Antifungal activity against Saccharomyces cerevisiae ATCC 9763 after 24 hrs by twofold serial dilution method; type: functional; conditions: ATCC 9763, 24 h
[11] = system: Mycolicibacterium smegmatis; test: Antibacterial activity against Mycobacterium smegmatis ATCC 607 at 1 mg/ml after 48 hrs by agar-well diffusion assay; type: functional; conditions: ATCC 607, 48 h, read-out: IZ
How it was run: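 Quadrant-streaked eugon agar plates (broth culture diluted 1:10 in water) with 11 mm wells receiving 100 μl of 1 mg/ml compound, incubated at 37°; inhibition zone width in mm scored at 48 h and 72 h as –, +, ++, +++, ++++ (1–2, 3–6, 7–12, >13 mm); streptomycin sulfate control.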

Escherichia coli [12] = test: Antibacterial activity against Escherichia coli ATCC 10536 at 1 mg/ml after 48 hrs by agar-well diffusion assay; type: functional; how it was run: as §1
Trametes sanguinea [13] = test: Antifungal activity against Polyporus sanguineus ATCC 16422 at 1 mg/ml after 72 hrs by agar-well diffusion assay; type: functional; how it was run: as §2
Aspergillus niger [14] = test: Antifungal activity against Aspergillus niger ATCC 16888 at 1 mg/ml after 48 hrs by agar-well diffusion assay; type: functional; how it was run: as §2
Saccharomyces cerevisiae [15] = test: Antifungal activity against Saccharomyces cerevisiae ATCC 9763 at 1 mg/ml after 72 hrs by agar-well diffusion assay; type: functional; how it was run: as §2
Trametes sanguinea [16] = test: Antifungal activity against Polyporus sanguineus ATCC 16422 at 1 mg/ml after 48 hrs by agar-well diffusion assay; type: functional; how it was run: as §2
[17] = system: Mycolicibacterium smegmatis; test: Antibacterial activity against Mycobacterium smegmatis ATCC 607 at 1 mg/ml after 48 hrs by agar-well diffusion assay; conditions: ATCC 607, 48 h, read-out: IZ
Staphylococcus aureus [18] = test: Antibacterial activity against Staphylococcus aureus ATCC 6538 at 1 mg/ml after 48 hrs by agar-well diffusion assay; type: functional; conditions: ATCC 6538, 48 h, read-out: IZ; how it was run: as §1
Bacillus subtilis [19] = test: Antibacterial activity against Bacillus subtilis ATCC 6633 at 1 mg/ml after 24 hrs by agar-well diffusion assay; type: functional; conditions: ATCC 6633, 24 h, read-out: IZ; how it was run: as §1
[20] = system: Trichophyton mentagrophytes; test: Antifungal activity against Trichophyton mentagrophytes ATCC 9972 at 1 mg/ml after 48 hrs by agar-well diffusion assay; type: functional; conditions: ATCC 9972, 48 h, read-out: IZ; how it was run: as §2
Candida albicans [21] = test: Antifungal activity against Candida albicans ATCC 10231 at 1 mg/ml after 48 hrs by agar-well diffusion assay; type: functional; conditions: ATCC 10231, 48 h, read-out: IZ; how it was run: as §2
Aspergillus niger [22] = test: Antifungal activity against Aspergillus niger ATCC 16888 at 1 mg/ml after 72 hrs by agar-well diffusion assay; type: functional; how it was run: as §2
Bacillus subtilis [23] = test: Antibacterial activity against Bacillus subtilis ATCC 6633 after 48 hrs by twofold serial dilution method; type: functional; conditions: ATCC 6633, 48 h
Pseudomonas aeruginosa [24] = test: Antibacterial activity against Pseudomonas aeruginosa ATCC 15442 at 1 mg/ml after 24 hrs by agar-well diffusion assay; type: functional; how it was run: as §1
Bacillus subtilis [25] = test: Antibacterial activity against Bacillus subtilis ATCC 6633 after 24 hrs by twofold serial dilution method; type: functional; conditions: ATCC 6633, 24 h
Saccharomyces cerevisiae [26] = test: Antifungal activity against Saccharomyces cerevisiae ATCC 9763 at 1 mg/ml after 48 hrs by agar-well diffusion assay; type: functional; how it was run: as §2
[27] = system: Trichophyton mentagrophytes; test: Antifungal activity against Trichophyton mentagrophytes ATCC 9972 after 48 hrs by twofold serial dilution method; type: functional; conditions: ATCC 9972, 48 h
[28] = system: Trichophyton mentagrophytes; test: Antifungal activity against Trichophyton mentagrophytes ATCC 9972 after 24 hrs by twofold serial dilution method; type: functional; conditions: ATCC 9972, 24 h

Row | MIC (Bacillus subtilis [23]) | MIC (Bacillus subtilis [25]) | SMILES | zone of inhibition at 1000 µg/mL (Bacillus subtilis [1]) | zone of inhibition at 1000 µg/mL (Staphylococcus aureus [3]) | zone of inhibition at 1000 µg/mL (Candida albicans [4]) | inhibition zone (IZ) (Escherichia coli [6]) | zone of inhibition at 1000 µg/mL (Helminthosporium [7]) | inhibition zone (IZ) (Pseudomonas aeruginosa [8]) | zone of inhibition at 1000 µg/mL [9] | zone of inhibition at 1000 µg/mL [11] | inhibition zone (IZ) (Escherichia coli [12]) | inhibition zone (IZ) (Aspergillus niger [14]) | inhibition zone (IZ) (Saccharomyces cerevisiae [15]) | zone of inhibition at 1000 µg/mL [17] | zone of inhibition at 1000 µg/mL (Staphylococcus aureus [18]) | zone of inhibition at 1000 µg/mL (Bacillus subtilis [19]) | zone of inhibition at 1000 µg/mL [20] | zone of inhibition at 1000 µg/mL (Candida albicans [21]) | inhibition zone (IZ) (Aspergillus niger [22]) | inhibition zone (IZ) (Pseudomonas aeruginosa [24]) | other results
1 | 25 µg/mL (≈ 82.7 µM) | 25 µg/mL (≈ 82.7 µM) | C=C(C)[C@@H]1CC[C@@]23C[C@@H]4[C@@H](C[C@H]2[C@]1(C)CCC(=O)O)[C@@]4(C)C3 | 7 mm | 7 mm | 3 mm | inactive | 1 mm | inactive | 1 mm | 7 mm | inactive | inactive | inactive | 7 mm | 7 mm | > 12 mm | 3 mm | 3 mm | inactive | inactive | MIC (Saccharomyces cerevisiae [2]): 100 µg/mL (≈ 331 µM); inhibition zone (IZ) (Helminthosporium [5]): inactive; MIC (Saccharomyces cerevisiae [10]): 100 µg/mL (≈ 331 µM); zone of inhibition at 1000 µg/mL (Trametes sanguinea [13]; ATCC 16422, 72 h, read-out: IZ): 1 mm; zone of inhibition at 1000 µg/mL (Trametes sanguinea [16]; ATCC 16422, 48 h, read-out: IZ): 3 mm; inhibition zone (IZ) (Saccharomyces cerevisiae [26]): inactive
2 | 3.12 µg/mL (≈ 5.36 µM) | 3.12 µg/mL (≈ 5.36 µM) | CN[C@@H]1[C@H](O[C@H]2[C@H](O[C@H]3[C@H](O)[C@@H](O)[C@H](N=C(N)N)[C@@H](O)[C@@H]3N=C(N)N)O[C@@H](C)[C@]2(O)C=O)O[C@@H](CO)[C@H](O)[C@H]1O [STREPTOMYCIN] |  |  |  |  |  |  |  |  |  |  |  |  |  |  |  |  |  |  | 
3 | 1.56 µg/mL (≈ 4.93 µM) | 0.78 µg/mL (≈ 2.46 µM) | C[C@@H]1CC[C@@]2(C)C(C(=O)O)=CCC[C@@H]2[C@@]1(C)CCc1ccoc1 | 7 mm | 3 mm | 3 mm | inactive | 3 mm | inactive | 3 mm | 7 mm | inactive | inactive | inactive | 7 mm | 3 mm | 7 mm | 7 mm | 1 mm | inactive | inactive | zone of inhibition at 1000 µg/mL (Helminthosporium [5]): 3 mm; MIC [27]: 25 µg/mL (≈ 79 µM); inhibition zone (IZ) (Trametes sanguinea [13]): inactive; MIC [28]: 25 µg/mL (≈ 79 µM); inhibition zone (IZ) (Trametes sanguinea [16]): inactive; inhibition zone (IZ) (Saccharomyces cerevisiae [26]): inactive
4 |  |  | C[C@@H]1CC[C@@]2(C)C(CO)=CCC[C@@H]2[C@@]1(C)CCc1ccoc1 [HARDWICKIOL] | 3 mm | 3 mm | 7 mm | inactive | 3 mm | inactive | 3 mm | 7 mm | inactive | inactive |  | 7 mm | 3 mm | 3 mm | 7 mm | 3 mm | inactive | inactive | zone of inhibition at 1000 µg/mL (Helminthosporium [5]): 1 mm; inhibition zone (IZ) (Trametes sanguinea [13]): inactive; zone of inhibition at 1000 µg/mL (Saccharomyces cerevisiae [15]; ATCC 9763, 72 h, read-out: IZ): 3 mm; inhibition zone (IZ) (Trametes sanguinea [16]): inactive; zone of inhibition at 1000 µg/mL (Saccharomyces cerevisiae [26]; ATCC 9763, 48 h, read-out: IZ): 3 mm
